Experimental data reported in ChEMBL document CHEMBL4130543, “Bacilotetrins A and B, Anti-Staphylococcal Cyclic-Lipotetrapeptides from a Marine-Derived Bacillus subtilis” (J Nat Prod, 2017).
Values after ≈ are worked out from the molar mass of the structure shown. Active and inactive are the calls of the source. The rule behind the calls is not given here.

Assays:
Staphylococcus aureus [1] = test: Antibacterial activity against […] after 24 hrs by MTT dye based broth microdilution method; assay type: functional; conditions: ATCC 25923, 24 h
Staphylococcus aureus [2] = test: Antibacterial activity against methicillin-resistant Staphylococcus aureus isolate XU2120 after 24 hrs by MTT dye based broth microdilution method; assay type: functional; conditions: isolate XU2120, 24 h
Staphylococcus aureus [3] = test: Antibacterial activity against methicillin-resistant Staphylococcus aureus SA1199B after 24 hrs by MTT dye based broth microdilution method; assay type: functional
Staphylococcus aureus [4] = test: Antibacterial activity against methicillin-resistant Staphylococcus aureus RN4220 after 24 hrs by MTT dye based broth microdilution method; assay type: functional
Staphylococcus aureus [5] = test: Antibacterial activity against methicillin-resistant Staphylococcus aureus isolate EMRSA-15 after 24 hrs by MTT dye based broth microdilution method; assay type: functional
Prostatic carcinoma cell = test: Cytotoxicity against human prostate cancer cells at 3 to 30 ug/ml after 48 hrs by SRB assay; assay type: cell-based
In short: (§1)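 Cells plated in 96-well format with test samples at 30, 10 and 3 μg/mL for 48 h. Adherent cells fixed in 50% (wt/vol) trichloroacetic acid, stained 60 min with 0.4% sulforhodamine B in 1% acetic acid, bound dye dissolved in 10 mM Tris base, absorbance read at 510 nm.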

[6] = Cytotoxicity against human hepatic cancer cells at 3 to 30 ug/ml after 48 hrs by SRB assay; assay type: cell-based; in short: as §1

Compound	MIC (Staphylococcus aureus [1])	MIC (Staphylococcus aureus [2])	MIC (Staphylococcus aureus [3])	MIC (Staphylococcus aureus [4]; RN4220, 24 h)	MIC (Staphylococcus aureus [5])	Activity (Prostatic carcinoma cell)	Activity [6]	MIC (Staphylococcus aureus [5]; isolate EMRSA-15, 24 h)	MIC (Staphylococcus aureus [4])
CCC(C)CCCCCCC[C@@H]1CC(=O)N[C@@H](CC(C)C)C(=O)N[C@@H](CC(C)C)C(=O)N[C@@H](CC(C)C)C(=O)N[C@@H](CCC(=O)O)C(=O)O1 (some centres undefined)	8 µg/mL (≈ 11.5 µM)	16 µg/mL (≈ 23 µM)	8 µg/mL (≈ 11.5 µM)	32 µg/mL (≈ 46 µM)	inactive	Non-Toxic	Non-Toxic	–	–
CCn1cc(C(=O)O)c(=O)c2cc(F)c(N3CCNCC3)cc21 [NORFLOXACIN]	16 µg/mL (≈ 50.1 µM)	16 µg/mL (≈ 50.1 µM)	64 µg/mL (≈ 200 µM)	2 µg/mL (≈ 6.26 µM)	–	–	–	4 µg/mL (≈ 12.5 µM)	–
CCC(C)CC(C)CCCCC[C@@H]1CC(=O)N[C@@H](CC(C)C)C(=O)N[C@@H](CC(C)C)C(=O)N[C@@H](CC(C)C)C(=O)N[C@@H](CCC(=O)O)C(=O)O1 (some centres undefined)	16 µg/mL (≈ 22.6 µM)	16 µg/mL (≈ 22.6 µM)	32 µg/mL (≈ 45.1 µM)	–	inactive	Non-Toxic	Non-Toxic	–	inactive
